Measured values: ChEMBL document CHEMBL1155892, “Characterization of polyketide metabolites from foliar endophytes of Picea glauca” (J Nat Prod, 2008)
Active and inactive are the calls of the source. The rule behind the calls is not given here.

Tests used:
Choristoneura fumiferana = assay: Toxicity against Choristoneura fumiferana assessed as reduction in body weight by diet incorporation assay; type: functional, organism-based
In short: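 Spruce budworm diet-incorporation bioassay with disease-free larvae. Extract dissolved in CH2Cl2, mixed into synthetic diet at 400 µg/g, solvent evaporated overnight. Ten second-instar larvae per cup, 3 cups per extract, held at 25 °C, 55% RH, 16 h light/day until fifth instar (about 1 week). Each larva weighed and head capsule width measured. ANOVA with Fisher's LSD; rugulosin positive control, CH2Cl2 negative control.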

Saccharomyces cerevisiae = assay: Toxicity against Saccharomyces cerevisiae by disc diffusion method; type: functional, organism-based
In short: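 Antifungal screen by disc diffusion. Dried extract, 50 mg dissolved in 1 mL CH2Cl2; 10 µL applied to each small filter disc under aseptic conditions, solvent left to evaporate overnight. Discs placed on malt extract agar plates inoculated with a lawn of yeast, incubated at 25 °C, and inhibition zones measured.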

Hep 3B2 = assay: Cytotoxicity against human Hep3B cells; type: functional, cell-based

Row | SMILES | Activity (Choristoneura fumiferana) | Activity (Saccharomyces cerevisiae) | Activity (Hep 3B2)
1 | C[C@@H]1Cc2cccc(O)c2C(=O)O1 | Active | Active | 
2 | CCCCC1=C(C)COC1=O | Active | Active | 
3 | Cc1ccc(O)c2c1C[C@@H](C)OC2=O | Active | Active | 
4 | COC(=O)c1c(O)c(C)cc2oc3cccc(O)c3c(=O)c12 | Active | Active | 
5 | CCC[C@@H]1Cc2cc(OC)cc(O)c2C(=O)O1 | Active | Active | 
6 | COC(=O)c1ccc(O)c2c1C[C@@H](C)OC2=O | Active | Active | 
7 | C[C@@H]1Cc2c(C=O)ccc(O)c2C(=O)O1 | Active | Active | 
8 | COC(=O)c1c(OC)cc(OC)cc1C(C)=O | Active | Active | 
9 | COc1cc(OC)c(C(=O)O)c(C(C)=O)c1 | Active | Active | 
10 | OCCc1ccc(O)cc1 | Active | Active | inactive
11 | COc1cc(OC)c2c(c1)C(C)OC2=O (stereo not drawn) | Active | Active | 
